FID counter: fluorescent intercalator displacement, NS3 helicase counter-screen. DNA fluorescent intercalator displacement, fluorescence. inhibition, % at 7.9 µM. 290,000 tested, 0.17% active. AID 1845; in the data active means inhibition above about 37%;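 further: 0% = vehicle and 100% = reference compound; higher means more ethidium bromide displaced from hairpin DNA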
NS3 helicase inh: inhibitors of Hepatitis C virus NS3 helicase; NS3 helicase DNA unwinding, Cy5 molecular beacon fluorescence; inhibition, % at 10.9 µM; 290,000 tested, 0.56% active; AID 1800;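 active means inhibition above the mean of all tested compounds plus 3 SD, set per campaign, cut at about 35% in these data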;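 further: 0% = DMSO wells and 100% = thioflavine S control wells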
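test system = hepatitis C virus NS3 helicase domain fragment enzyme | reagent = annealed dual-labelled DNA beacon duplex, ATP-started | times = 1 h at 25 °C | detection = Cy5 fluorescence, 0 and 60 min reads | read-out basis = percent inhibition from t60/t0 fluorescence ratio | control set = DMSO and thioflavine S | replication = one well per compound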
PABP FP inh: blocks human PABP binding to poly(A) RNA. P11940. fluorescence polarization. inhibition, % at 35 µM. 290,000 tested, 1% active;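 further: calls also rest on retests at 20 µM and on dose response follow-up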
eIF4H inh: inhibitors of RNA binding by human eIF4H | inhibition, % at 35 µM | eIF4H fluorescence polarization binding assay | 290,000 tested, 0.94% active | Q15056;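 further: calls also rest on retests at 20 µM and on dose response follow-up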
core dimer inh: HCV core protein dimerization inhibition; TR-FRET GST/Flag-core106 dimerization, 1536-well; inhibition, % at 5 µM; 300,000 tested, 0.33% active;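 active means inhibition above the mean of all tested compounds plus 3 SD, set per screening campaign, cut at about 45% in these data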
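Test system: GST/Flag-tagged HCV core106 proteins; Medium: KF-containing HEPES buffer, pH 7.45, DTT, CHAPS, BSA; Times: compound-protein-antibody incubation 4 h at 22.5 °C; Detection: TR-FRET 671 and 617 nm emission; Benchmarks: wells lacking GST-core106 and wells with excess unlabelled core106.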
MLLE-PAM2 inh: inhibitors of microRNA-mediated deadenylation, human PABP1 MLLE binding | P11940 | GST-MLLE / FITC-PAM2 fluorescence polarization | inhibition, % at 20 µM | 360,000 tested, 0.36% active; in the data active means inhibition above about 35%, passing the limit was not always enough;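 further: plate controls were DMSO wells with GST-MLLE for no effect and wells lacking GST-MLLE protein for full effect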
Starred values were filed as active, the others as inactive; ? = inconclusive; . = no result shown; + = active, no number. Sampled rows, rich in hits. Any-hit rate of the full collection: about 2%. Unless noted, how the calls were made is not given here.

SMILES	FID counter	NS3 helicase inh	PABP FP inh	eIF4H inh	core dimer inh	MLLE-PAM2 inh
COC(=O)CCCC1=CC2=CC(=O)C(C)(OC(=O)c3cccs3)C(=O)C2=CN1Cc1ccco1 (centres undefined)	.	.	50*	61*	8	10
COc1cc2ccccc2cc1C(=O)NC(=S)Nc1cccc(C(=O)O)c1	-29	20	13	-2	18	40*
Cc1cc(OCC(=O)NC(Cc2c[nH]c3ccc(O)cc23)C(=O)O)c2c(C)c(C)c(=O)oc2c1 (centres undefined)	-26	12	28	41	1	6
O=C(Cn1c(=O)oc2ccccc21)NCC1COc2ccccc2O1 (centres undefined)	-11	4	0	49	-1	7
COc1ccc(C)cc1-n1nnnc1SC(C)C(=O)NC1CCCC1 (centres undefined)	.	.	.	.	.	5
CN(C)c1ccc(-c2csc(C(C)(O)c3ccccc3)n2)cc1 (centres undefined)	.	.	.	.	.	2
CC(=O)NC(Cc1cc(C)ccc1C)C(=O)N1CCN(C(=O)c2ccc([N+](=O)[O-])cc2)CC1 (centres undefined)	-29	-3	3	-5	-3	1
CC[C@@H]1C/C=C\Cc2ccccc2[C@@H](C(=O)C[C@H](O)CC(C)=O)OC1=O	.	.	.	.	.	3
Cc1ccc(S(=O)(=O)N2CCC(C(N)=O)CC2)c(C)c1C	-3	-7	0	5	1	8
CC(=O)c1ccc(OC(C)C)c(Cc2c(O)nc(N)[nH]c2=O)c1	-1	4	100*	0.7*	-4	-16
CCC(=S)/C=C1\Sc2ccc3ccccc3c2N1CCCS(=O)(=O)O	-32	28	28	8	0	.
O=C(NCc1cccnc1)c1ccc2sc([C@@H]3O[C@H](CO)[C@H](O)[C@H](O)[C@H]3O)nc2c1	.	.	.	.	.	-6
CCOCCCn1c(=N)c(C(N)=S)cc2c(=O)n3cccc(C)c3nc21	-4	9	78*	87*	10	15
C=CCn1c(CSc2ccccc2[N+](=O)[O-])n[nH]c1=S	-4	31	21*	84*	65*	-6
Nc1nc(-c2ccccc2)c(-c2ccccc2)n1N	0	-11	37*	54	3	3
COc1cc(Cl)ccc1OC1(C)CCN(Cc2ccc3ccccc3c2)C1 (centres undefined)	.	.	.	.	.	-11
COC(=O)c1ccc(NS(=O)(=O)c2ccc3[nH]c(=O)oc3c2)cc1	3	0	21	66*	4	-25
CCC(C)c1ccccc1N1CC(C(=O)N(C)CC(=O)Nc2cccc(F)c2)CC1=O (centres undefined)	.	.	.	.	-8	-15
Cc1nc(SCC(=O)O)c(C#N)c2c1CCCC2	-3	13	82*	108*	-1	-29
COC(=O)C1CCN(CCCOc2ccc(CN3CCN(c4ccc([N+](=O)[O-])cc4)CC3)cc2)CC1	47*	-34	11	-16	4	4
O=C1C2CCCCN2C(=O)N1CCCCN1CCN(c2cccc(Br)c2)CC1 (centres undefined)	-3	2	1	-14	-4	-4
O=C(N/N=C\c1ccc(-c2ccc([N+](=O)[O-])cc2)o1)c1ccc2c(c1)OCO2	0	-3	-23	0	4	-2
CCCCCCn1c(-c2cccs2)n[nH]c1=S	-26	10	55*	+	15	14
O=S(=O)(c1ccccc1)N1N=C(c2ccc(Cl)cc2)CC1c1ccco1 (centres undefined)	.	.	.	.	.	19
Cc1ccccc1-c1nn(-c2ccc(F)cc2F)cc1CNCCN(C)C	22	-59	-6	-6	-5	9
SMILES	FID counter	NS3 helicase inh	PABP FP inh	eIF4H inh	core dimer inh	MLLE-PAM2 inh
Nc1c(C(=O)Nc2ccccc2F)sc2nc(-c3cccnc3)ccc12	-11	11	8	-12	0	9
CCN1C(=O)/C(=C\c2ccc(-c3cccc(C(=O)OC)c3)o2)SC1=Nc1ccc(C(=O)O)cc1	-19	34	9	26	12	.
Cc1ccccc1OCC(=O)NNC(=O)C1CC(=O)N(c2ccc3c(c2)OCCO3)C1 (centres undefined)	.	.	.	.	.	5
CC[N+](C)(CC)CCC(c1ccccc1)C1CCCCC1 (centres undefined)	4	-6	87*	34	4	-121
CCN(CC)c1nc2cc(OC)ccc2cc1C#N	-5	-1	102*	?	55*	-9
CCCC(=O)OCC1CN(Cc2ccco2)S(=O)(=O)c2c(F)cccc2O1 (centres undefined)	.	.	.	.	.	4
CCN(CC)c1ccc(N/C(N)=N/c2nc(C(F)(F)F)cc(=O)[nH]2)cc1	8	2	79*	+	-5	-5
CCn1c2ccccc2c2n[nH]c(=S)nc21	-11	17	-1	-7	-12	33
O=C1N/C(=C/c2ccco2)C(=O)N1Cc1ccccc1F	-6	22	+	96*	8	7
COc1ccc(/C=N/Nc2nnc(Cc3ccccc3)c(=O)[nH]2)cc1OC	-30	-1	1.1*	?	2	1
COc1ccccc1N1CCN(S(=O)(=O)c2ccc(-n3cnnn3)cc2)CC1	-24	-1	7	71*	7	10
CC(C)CN(C(=O)COC(=O)c1cc2c(s1)CCC2)C1CCS(=O)(=O)C1 (centres undefined)	-25	27	22*	86*	88*	1
O=C1CC(SC(=S)C2CCCC2=O)C(=O)N1 (centres undefined)	.	.	.	.	.	46*
CCOc1ccccc1N1CC(C(=O)N(Cc2nnc(-c3ccccc3Cl)o2)C2CC2)CC1=O (centres undefined)	.	.	.	.	2	-12
O=C(Nc1nnc(SCC(=O)N2CCOCC2)s1)C1CC(=O)N(c2ccc(F)cc2)C1 (centres undefined)	-28	23	1	16	53*	-40
Cc1cc(-c2ccccc2)nc(N/N=C/c2ccccc2F)n1	-14	12	8	0	8	-12
N#Cc1ccccc1OCC(=O)N(C1CCCCC1)C1CCS(=O)(=O)C1 (centres undefined)	.	.	.	.	-4	-5
Cc1cc(-c2ccco2)c(C#N)c2nc3ccccc3n12	-14	21	88*	88*	25	16
COc1cc(CNC(=O)c2ccc3c(c2)S(=O)(=O)c2ccccc2C3=O)cc(OC)c1	.	.	.	.	4	12
COc1ccc(NC(=O)Nc2ccc(OCc3ccccc3)cc2)cn1	-17	-4	?	?	.	66*
CN(C)c1ccc(-c2ccnc3c2CC(C)(C(=O)Nc2cccc(Oc4ccccc4)c2)O3)cc1 (centres undefined)	.	.	.	.	.	2
Cc1c(C(=O)N(Cc2ccccc2)C(C)C)oc2ccc(S(=O)(=O)N3CCOCC3)cc12	-54	-14	.	.	8	9
Cc1ccc(NC2=C(Cl)C(=O)OC2OC(C)C)cc1 (centres undefined)	-8	0	?	-2	5	5

From PubChem
